Most compounds without a hit are left out; they make up all but 2.4% or so of the library.
RanGTP-Imp inh: inhibitors of RanGTP-importin-beta interaction, primary screen, biochemical, FRET, CFP-Ran, YFP-importin-beta, homogeneous; AID 2216, 2009; 300,000 tested, 1.1% active; Ran GTPase (GTP-bound) - importin-beta complex; inhibition, % (no concentration beside the values); cell-free CFP-Ran/YFP-importin-beta FRET ratio;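 active means more than half of the replicate wells show a fall in the fluorescence ratio signal beyond about 16%, limit read from the data, passing the limit was not always enough; inconclusive means exactly half of the replicate wells pass the set limit; inactive means fewer than half of replicates pass the limit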;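 further: 0% = DMSO wells and 100% = Ran loaded with GDP instead of GTP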
Runt-CBFb FRET: inhibitors of RUNX1 Runt–CBFb binding, primary screen, biochemical, FRET, Cerulean-Runt, Venus-CBFb, uHTS | Runt-related transcription factor 1 (Homo sapiens) + Core-binding factor subunit beta … | Cerulean-Runt/Venus-CBFb FRET ratio 530/480, 1 h | inhibition, % at 20 µM | 220,000 tested, 0.46% active | AID 1496, 2009;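 active means inhibition over about 50% at 20 µM in the single-dose screen, limit read from the data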;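 further: 0% = DMSO wells and 100% = excess unlabeled CBFb competitor control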
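Doses: 20 µM compound in 1% DMSO | Material: Cerulean-labeled Runt domain protein | Amount: Each fluorescent fusion protein 100 nM | Schedule: Two 1 h room-temperature incubations shielded from light | Measured by: FRET fluorescence | Evaluation: Loss of energy transfer signal | Controls: Unlabeled CBFb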
Runt-SMMHC FRET: inhibitors of RUNX1 Runt–CBFb-SMMHC binding, primary screen, biochemical, FRET, Cerulean-Runt, Venus-CBFb-SMMHC, uHTS; Runt-related transcription factor 1 (Homo sapiens) + Core-binding factor subunit beta …; Cerulean-Runt/Venus-CBFb-SMMHC FRET ratio 530/480, 1 h; inhibition, % at 20 µM; 220,000 tested, 0.74% active; AID 1434, 2008;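 active means mean inhibition across duplicate retests at 20 µM reaching about 50%, limit read from the data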;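 further: 0% = DMSO wells and 100% = wells with excess untagged CBFb-SMMHC; inhibitors lower the FRET ratio by blocking Runt binding to CBFb-SMMHC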
EBV gp42 inh: Epstein-Barr virus gp42 inhibitors, primary screen, biochemical, uHTS, fluorescence polarization. Glycoprotein 42 (Epstein-Barr virus (strain AG876)), Q1HVG2. AID 1085, 2008. inhibition, % (tested at 21.74 µM). 220,000 tested, 0.42% active. Fluorescence polarization binding assay, mP read-out; in the data active means inhibition above about 50%
MEX-5 binding: MEX-5 zinc finger RNA-binding disruptors – biochemical, C. elegans, fluorescence polarization, MLPCN library, primary screen; AID 1832, 2009; MEX-5/FITC-TCR2 RNA binding; stronger effect = lower value; 300,000 tested, 0.38% active; activity score (negative = inhibition of binding), % at 10 µM; Zinc finger protein mex-5 (Caenorhabditis elegans), Q9XUB2;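 active means inhibition past about -25% in most replicates, and total fluorescence under double the plate's negative control median, limit read from the data; inconclusive means replicates evenly split on the limit, or fluorescence at least double controls; inactive means too little inhibition in most replicates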;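 further: 0% = DMSO and -100% = 5 µM competing unlabeled TCR2 RNA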
LANA-H2A inh: blockers of LANA interaction with H2A/H2B – biochemical, FP readout, HTS, primary screen; Protein LANA1 (Human herpesvirus 8 type P (isolate GK18)), Q9QR71; cell-free LANA-H2A/H2B peptide, fluorescence polarization; inhibition, % (no concentration beside the values); 320,000 tested, 0.6% active; in the data active means inhibition mostly above about 10%, no sharp cut-off; inactive means mostly below about 6.7%
Target sequence (Q9QR71 whole entry, looked up): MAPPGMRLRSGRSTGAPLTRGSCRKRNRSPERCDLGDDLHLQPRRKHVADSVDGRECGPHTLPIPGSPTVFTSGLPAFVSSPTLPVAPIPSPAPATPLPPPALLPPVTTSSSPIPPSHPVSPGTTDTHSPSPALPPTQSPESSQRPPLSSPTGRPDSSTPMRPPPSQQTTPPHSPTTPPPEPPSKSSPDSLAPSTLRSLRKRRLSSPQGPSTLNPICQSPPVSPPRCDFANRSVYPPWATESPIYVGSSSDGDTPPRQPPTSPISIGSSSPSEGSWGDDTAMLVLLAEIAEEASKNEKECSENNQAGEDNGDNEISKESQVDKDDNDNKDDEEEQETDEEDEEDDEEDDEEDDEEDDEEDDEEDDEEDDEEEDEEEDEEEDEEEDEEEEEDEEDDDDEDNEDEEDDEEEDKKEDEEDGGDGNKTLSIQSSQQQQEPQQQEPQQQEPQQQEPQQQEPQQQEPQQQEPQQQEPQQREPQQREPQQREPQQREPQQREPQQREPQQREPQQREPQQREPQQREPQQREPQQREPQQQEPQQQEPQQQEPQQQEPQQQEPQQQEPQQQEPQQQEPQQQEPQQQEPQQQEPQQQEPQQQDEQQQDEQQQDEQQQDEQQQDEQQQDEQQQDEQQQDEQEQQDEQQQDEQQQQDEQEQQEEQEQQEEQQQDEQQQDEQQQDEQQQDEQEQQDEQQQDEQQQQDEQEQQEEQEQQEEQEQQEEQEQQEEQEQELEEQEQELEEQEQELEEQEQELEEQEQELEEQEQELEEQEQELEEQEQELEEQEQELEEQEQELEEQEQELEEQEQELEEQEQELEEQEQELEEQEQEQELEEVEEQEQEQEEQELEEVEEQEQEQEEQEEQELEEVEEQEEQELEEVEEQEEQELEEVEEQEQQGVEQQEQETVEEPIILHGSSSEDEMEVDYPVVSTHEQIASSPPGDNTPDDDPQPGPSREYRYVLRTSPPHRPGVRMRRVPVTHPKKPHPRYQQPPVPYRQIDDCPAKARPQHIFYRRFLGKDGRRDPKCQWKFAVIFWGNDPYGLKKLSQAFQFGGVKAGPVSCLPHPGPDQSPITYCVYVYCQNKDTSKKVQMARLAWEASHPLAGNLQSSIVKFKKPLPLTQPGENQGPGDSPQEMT
YIC FRET counter: YIC intramolecular FRET probe signal interference, dose response, counter-screen for RanGTP-importin-beta inhibitor project, biochemical, fluorescence FRET | 1,000 tested, 40% active | IC50, µM | Purified YIC probe, intramolecular FRET ratio YFP/CFP | shares compounds with RanGTP-Imp inh;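 active means fitted half-maximal inhibitory concentration no more than tenfold above the top dose tested; inconclusive means flat fit with 30 to 70% activity, or poor fit; inactive means half-maximal concentration beyond tenfold above the top dose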
* marks the source's active call; other numbers are inactive results; ? = inconclusive; / = no result shown.

SMILES | RanGTP-Imp inh | Runt-CBFb FRET | Runt-SMMHC FRET | EBV gp42 inh | MEX-5 binding | LANA-H2A inh | YIC FRET counter
NS(=O)(=O)c1ccc(CCNC(=O)C(=O)c2c[nH]c3ccccc23)cc1 | 17* | -2 | 1 | -6 | 0 | 1 | >50
CNCCCC1c2ccccc2C=Cc2ccccc21 | 1 | -3 | 2 | -6 | -1 | -5 | /
Cc1ccc(S(=O)(=O)/C(C#N)=C/c2c(N3CC(C)OC(C)C3)nc3ccccn3c2=O)cc1 (configuration not stated) | 2 | -14 | -24 | -15 | -5 | -4 | /
COc1ccc(CCn2c(=N)c(C(=O)NC3CCCCC3)cc3c(=O)n4ccccc4nc32)cc1 | 19* | / | / | / | -45* | -5 | >50
Cc1ccc(NC(=O)C(=Cc2ccc(C(=O)O)cc2)C(=O)Nc2ccc(C)cc2C)c(C)c1 | 3 | 1 | -2 | -7 | 0 | 0 | /
Cc1ccc(N(C(=O)CNC(=O)c2ccco2)C(C(=O)NC2CCCCC2)c2cccnc2)cc1F (configuration not stated) | 2 | / | / | / | -1 | -2 | /
CC(Oc1cccc(Cl)c1)C(=O)Nc1ccc(S(=O)(=O)N(C)C2CCN(C)CC2)cc1 (configuration not stated) | / | / | / | / | / | 0 | /
Cc1ccc2nc(N3CCN(Cc4nnnn4Cc4ccccc4)CC3)c(C#N)cc2c1 | 17* | 26 | 62* | -28 | -4 | -6 | 22*
Oc1ccccc1/C=N/Nc1cc(N2CCCC2)nc(N2CCCC2)n1 | 29* | -3 | -2 | 15 | -1 | -1 | >50
CN(CC(=O)Nc1ccccc1Br)C(=O)c1ccc(COc2ccccc2)cc1 | 1 | / | / | / | 1 | -4 | /
Cc1ccc2cc(C#N)c(NCCNC(=O)C3CC3)nc2c1C | 16* | 29 | 103* | -5 | -1 | 1 | 47*
COc1ccc(CCNC(=O)c2cc3c(=O)n4ccccc4nc3n(C3CCCCC3)c2=N)cc1OC | 23* | / | / | / | -10 | 0 | 26*
Cc1c(N)cccc1-c1nc2ccccc2[nH]1 | -3 | -1 | -1 | 2 | -1 | 2 | /
COc1ccc(CN2CCN(C(=O)CCC(=O)Nc3nnc(C4CCCCC4)s3)CC2)cc1F | 8 | / | / | / | -1 | 0 | /
Cc1cc(C)c[n+](-c2nc3ccccc3nc2[N-]S(=O)(=O)c2ccc(Br)s2)c1 | 30* | 34 | 78* | 66* | -10 | -6 | 7.9*
C/C(=N\NC(=O)C(=O)Nc1c(C)n(C)n(-c2ccccc2)c1=O)c1ccncc1 | 4 | 2 | -2 | -4 | -1 | 3 | /
N#Cc1c(N)n(CCNC(=O)c2ccc(Cl)cc2)c2nc3ccccc3nc12 | 28* | 94* | 44 | -33 | -3 | -2 | 2*
COC(=O)c1c(NC(NC(=O)c2ccccc2)(C(F)(F)F)C(F)(F)F)sc2c1CCN(C)C2 | 48* | 14 | 62 | 6 | -4 | 6 | 40*
Cc1c(CC(=O)NCC(=O)N[C@H](Cc2ccccc2)C(=O)O)c(=O)oc2cc(O)ccc12 | 16* | / | / | / | 0 | -2 | 46*
COc1ccc(NC(=O)c2cn3c(nc4ccccc43)c(C#N)c2C)cc1 | 5 | -22 | -12 | -19 | 0 | -11 | /
CCC(=O)NCCNc1nc2cc(C)c(C)cc2cc1C#N | 34* | 10 | 47 | -11 | -2 | 1 | 14*
CSc1ccc(NC(=O)C(C)N2CCN(C)CC2)cc1 (configuration not stated) | 3 | / | / | / | -1 | -5 | /
CCCc1c2ccccc2nc2ccccc12 | 21* | 19 | 52* | -4 | 1 | -5 | 9.6*
CSc1nsc(/C=C/Nc2ccc(C)cc2)c1C#N | 24* | 3 | -6 | -27 | 2 | -1 | >50
COC(=O)c1c(NC(=O)CC2SC(N)=NC2=O)sc(C)c1C (configuration not stated) | -5 | -2 | 2 | -21 | 0 | -2 | /
SMILES | RanGTP-Imp inh | Runt-CBFb FRET | Runt-SMMHC FRET | EBV gp42 inh | MEX-5 binding | LANA-H2A inh | YIC FRET counter
CCC(=O)N(C)/C=C1\Sc2ccccc2C1=O | 20* | / | 154* | / | -2 | 0 | >50
Cc1csc(SCC(=O)N(C)c2c(N)n(Cc3ccccc3)c(=O)[nH]c2=O)n1 | 6 | 0 | 1 | 0 | 0 | 2 | /
Cc1nnc(Sc2nc3c(c(=O)n(C)c(=O)n3C)n2Cc2ccccc2Cl)s1 | 17* | / | / | / | -2 | -2 | >50
CCN(CC)C(=O)CSc1nc2[nH]ncc2c(=O)[nH]1 | 0 | 0 | 3 | 9 | 0 | 1 | /
O=C(CN1C(=O)NC2(CCCC2)C1=O)Nc1ccc(Cl)cc1F | 1 | / | / | / | 5 | -3 | /
c1ccc2sc(NC3=NCN(CCN4CCOCC4)CN3)nc2c1 | 28* | -2 | 1 | 5 | 3 | 0 | >50
COc1ccccc1S(=O)Cc1ccc(C(=O)O)o1 (configuration not stated) | 20* | / | 3 | -8 | 1 | 0 | >50
CN=C(Nc1cc(C)nn1CCC#N)c1ccccc1 | 19* | 1 | -3 | -15 | 1 | -1 | >50
CCN(CC)CCCNC(=O)c1cc(-c2ccc(O)cc2)on1 | 0 | 3 | 0 | 3 | 1 | 0 | /
CCn1c(/C=C/c2ccccc2)nc2ccccc21 | 4 | -4 | 1 | -1 | 2 | 0 | /
CCOC(=O)c1c(NC(=O)C2CCCCC2)sc2c1CCN(CC)C2 | 20* | / | / | / | 2 | 5 | >50
Cc1ccc(Cl)cc1N1C(=O)CC(Sc2ncccn2)C1=O (configuration not stated) | 16* | / | / | / | 0 | 0 | >50
O=C(NN=Cc1ccccc1OC(F)F)c1ccc(NS(=O)(=O)c2cccs2)cc1 | / | / | / | / | / | -1 | /
COC(=O)c1cc(NC(=O)c2ccc([N+](=O)[O-])cc2)c(=O)oc1C | 18* | 10 | 2 | -6 | 0 | 13* | >50
COCCn1c(SCc2nc3scc(-c4ccc(Cl)cc4)c3c(=O)[nH]2)nnc1-c1cccc(C)c1 | -1 | -2 | -2 | -54 | 4 | -4 | /
O=C(Nc1ccccc1Cl)OCc1cncs1 | 1 | 2 | 1 | 2 | 3 | 2 | /
